Legend:
Assay type in all cases: functional, tissue-based
[1] = biological target: Histamine H1 receptor (Cavia porcellus) (UniProt P31389); experiment: Antagonist activity at histamine H1 receptor in Dunkin-Hartley guinea pig ileum assessed as inhibition of histamine-induced contractions at 10 umol/L; settings: at 10 µM
Method in brief: (§1)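 Ileum segments (2 cm) were taken from stunned animals and mounted in an organ bath under 1 g initial load. The bath held Tyrode's solution at 37 °C, continuously oxygenated. After 20 min stabilization, noncumulative submaximal histamine stimuli were given. Isometric contractions were recorded without compound and after 3-5 min incubation with compound.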

[2] = biological target: Histamine H1 receptor (Cavia porcellus) (UniProt P31389); experiment: Antagonist activity at histamine H1 receptor in Dunkin-Hartley guinea pig ileum assessed as inhibition of histamine-induced contractions at 3 umol/L; settings: at 3 µM; method in brief: as §1
[3] = biological target: Histamine H1 receptor (Cavia porcellus) (UniProt P31389); experiment: Antagonist activity at histamine H1 receptor in Dunkin-Hartley guinea pig ileum assessed as inhibition of histamine-induced contractions at 30 umol/L; settings: at 30 µM; method in brief: as §1

Histamine H1 receptor (Cavia porcellus), sequence (P31389 whole entry): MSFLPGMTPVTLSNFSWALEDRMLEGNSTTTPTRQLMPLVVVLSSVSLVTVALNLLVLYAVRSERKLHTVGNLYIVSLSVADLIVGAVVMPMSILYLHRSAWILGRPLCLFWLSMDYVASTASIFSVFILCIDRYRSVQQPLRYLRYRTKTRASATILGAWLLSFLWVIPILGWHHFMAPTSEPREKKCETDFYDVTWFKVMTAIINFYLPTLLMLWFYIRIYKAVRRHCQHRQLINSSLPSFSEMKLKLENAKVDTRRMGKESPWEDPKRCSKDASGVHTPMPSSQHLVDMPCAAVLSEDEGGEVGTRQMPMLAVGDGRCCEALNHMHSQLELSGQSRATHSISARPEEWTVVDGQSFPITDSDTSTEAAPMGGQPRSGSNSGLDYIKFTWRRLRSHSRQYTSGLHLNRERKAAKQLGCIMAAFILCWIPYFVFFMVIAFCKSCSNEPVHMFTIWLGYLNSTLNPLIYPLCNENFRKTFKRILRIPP

SMILES	inhibition [1]	inhibition [2]	inhibition [3]
O=C1C=C(CN2CCC(=C3c4ccc(Cl)cc4CCc4cccnc43)CC2)/C(=C/c2ccc(F)cc2)O1	19%	6.99%	30.6%
COc1cc(/C=C2\OC(=O)C=C2CN2CCC(=C3c4ccc(Cl)cc4CCc4cccnc43)CC2)cc(OC)c1OC	32.9%	4.23%	52.8%
O=C1C=C(CN2CCC(=C3c4ccc(Cl)cc4CCc4cccnc43)CC2)/C(=C/c2ccc(Cl)cc2)O1	51.3%	37%	66.7%
CCOC(=O)N1CCC(=C2c3ccc(Cl)cc3CCc3cccnc32)CC1	33.4%	15.7%	64.7%
COc1cc(/C=C2\OC(=O)C=C2CN2CCC(=C3c4ccc(Cl)cc4CCc4cccnc43)CC2)ccc1O	42.5%	4.67%	62.6%
CN(C)c1ccc(/C=C2\OC(=O)C=C2CN2CCC(=C3c4ccc(Cl)cc4CCc4cccnc43)CC2)cc1	77.6%	61.6%	82.3%
Clc1ccc2c(c1)CCc1cccnc1C2=C1CCNCC1	77.7%	47.4%	80.4%
O=C1C=C(CN2CCC(=C3c4ccc(Cl)cc4CCc4cccnc43)CC2)C(C(O)c2ccccc2)O1 (configuration not stated)		42.7%	
COc1ccccc1/C=C1\OC(=O)C=C1CN1CCC(=C2c3ccc(Cl)cc3CCc3cccnc32)CC1	59.2%	29.4%	87.8%
O=C1C=C(CN2CCC(=C3c4ccc(Cl)cc4CCc4cccnc43)CC2)/C(=C/c2ccc(O)cc2)O1	41%	3.54%	65.6%
COc1ccccc1C(O)C1OC(=O)C=C1CN1CCC(=C2c3ccc(Cl)cc3CCc3cccnc32)CC1 (configuration not stated)	61.5%	40.8%	74.1%
O=C1C=C(CN2CCC(=C3c4ccc(Cl)cc4CCc4cccnc43)CC2)CO1	79%	33.4%	94.8%
CS(=O)(=O)c1ccc(/C=C2\OC(=O)C=C2CN2CCC(=C3c4ccc(Cl)cc4CCc4cccnc43)CC2)cc1	50.4%	12.4%	71.9%
